The text below walks through data of ChEMBL document CHEMBL3259817, “N-carbamidoyl-4-((3-ethyl-2,4,4-trimethylcyclohexyl)methyl)benzamide enhances staurosporine cytotoxic effects likely inhibiting the protective action of Magmas toward cell apoptosis” (J Med Chem, 2014).

The source made the active and inactive calls. No cut-off for these calls is given here.

Data set [1] has as its system TT. As to the kind of experiment: Induction of apoptosis in human TT cells assessed as caspase 3/7 activation at 1 to 10 uM after 72 hrs by luminescence assay. The class given is functional, cell-based. In short, it runs like this:
(§1)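 TT cells (2 × 10^4/well) exposed 72 h to compound, treatment renewed every 24 h; vehicle 0.1% DMSO. Caspase-Glo 3/7 reagent added at room temperature, plates shaken 30 s, incubated 1 h, luminescence (RLU) read. Mean ± SE percent RLU vs vehicle control; three independent experiments in six replicates.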

The subject of data set [2] is TT. As to the kind of experiment: Cytotoxicity against human TT cells assessed as reduction in cell viability at 1 to 10 uM after 72 hrs by ATPlite assay. The class given is functional, cell-based. In short, it runs like this:
(§2)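 TT or MCF12A cells seeded at 2 × 10^4/well, exposed to compound for 72 h with treatment renewed every 24 h; vehicle control 0.1% DMSO. Viable cell number read by ATPlite luminescence (RLU). Results are mean ± SE percent RLU vs vehicle-treated control from three independent experiments in six replicates.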
A general note: In ATP-based viability assays light output follows the ATP content of the culture.

The test system of data set [3] is TT. As to the kind of experiment: Effect on total TIM16 protein level in human TT cells at 10 uM after 24 hrs by Western blotting analysis. The class given is functional, cell-based. In short, it runs like this: (§3)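 TT cells treated 24 h with 10 μM compound alone or with 50 nM staurosporine, then lysed in RIPA buffer on ice 30 min and centrifuged; protein by BCA. Lysates run on 10% SDS-PAGE, blotted to nitrocellulose, probed with rabbit anti-Tim 16 (1:1000), HRP anti-rabbit IgG (1:5000), ECL detection; stripped and reprobed for β-actin loading control.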
(In general: Immunoblotting shows a protein as a band on a membrane.)

Data set [4] has as its system TT. As to the kind of experiment: Effect on total TIM16 protein level in human TT cells at 10 uM after 24 hrs by Western blotting analysis in presence of staurosporine. The class given is functional, cell-based. In short, it runs like this: as §3
Data set [5] relates to TT. The data set can be described thus: Potentiation of staurosporine-induced apoptosis in human TT cells assessed as caspase 3/7 activation at 5 to 10 uM after 72 hrs by ATPlite assay relative to control. The class given is functional, cell-based. Particulars: in the assay text read “Caspase-Glo 3/7 assay” for “ATPlite assay”. The method in brief:
(§4)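 TT cells (2 × 10^4/well) given 5 or 10 μM compound alone or with 50 nM staurosporine, renewed every 24 h, for 72 h. Caspase 3/7 activity by Caspase-Glo 3/7: reagent added at room temperature, 30 s shake, 1 h incubation, luminescence read. Mean ± SE percent RLU vs vehicle control, three experiments in six replicates.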

For data set [6], the system named is TT. As to the kind of experiment: Cytotoxicity against human TT cells assessed as reduction in cell viability at 10 uM after 72 hrs by ATPlite assay relative to control. The class given is functional. In short, it runs like this:
as §2

Data set [7] relates to TT. The data set can be described thus: Induction of apoptosis in human TT cells assessed as decrease in mitochondrial membrane potential at 10 uM by JC-1 staining-based fluorescence microscopic analysis. The class given is functional, cell-based. The method in brief:
(§5)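 TT cells treated with 5 or 10 μM compound, 50 nM staurosporine, or the combination. Mitochondrial membrane potential assessed with JC-1 dye, 30 min at 37 °C, by fluorescence microscopy; red aggregate fluorescence indicates retained potential, green monomer fluorescence a fall in potential.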

For data set [8], the system named is TT. The data set can be described thus: Potentiation of staurosporine-induced apoptosis in human TT cells assessed as caspase 3/7 activation at 5 uM after 72 hrs by ATPlite assay relative to control. Particulars: in the assay text read “Caspase-Glo 3/7 assay” for “ATPlite assay”. The class given is functional. The method in brief:
as §4

Data set [9] has as its system TT. The data set can be described thus: Potentiation of staurosporine-induced cytotoxicity against human TT cells assessed as reduction in cell viability at 5 to 10 uM after 72 hrs by ATPlite assay. The data set is classed as functional, cell-based. In short, it runs like this: (§6)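 Cells seeded at 2 × 10^4/well, given 5 or 10 μM compound alone or combined with 50 nM staurosporine, treatments renewed every 24 h for 72 h; vehicle 0.1% DMSO. ATPlite luminescence (RLU) read-out, expressed as mean ± SE percent of vehicle-treated control; three independent experiments, six replicates each.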

Data set [10] concerns TT. The data set can be described thus: Induction of apoptosis in human TT cells assessed as caspase 3/7 activation at 5 uM after 72 hrs by luminescence assay. The data set is classed as functional, cell-based. The method in brief:
as §1

Data set [11] relates to TT. The data set can be described thus: Potentiation of staurosporine-induced apoptosis in human TT cells assessed as decrease in mitochondrial membrane potential at 10 uM by JC-1 staining-based fluorescence microscopic analysis. The data set is classed as functional, cell-based. In short, it runs like this: as §5
Data set [12] deals with TT. As to the kind of experiment: Potentiation of staurosporine-induced apoptosis in human TT cells assessed as caspase 3/7 activation at 10 uM after 72 hrs by ATPlite assay relative to control. The data set is classed as functional. Particulars: in the assay text read “Caspase-Glo 3/7 assay” for “ATPlite assay”. In short, it runs like this: as §4
The subject of data set [13] is TT. The data set can be described thus: Induction of apoptosis in human TT cells assessed as caspase 3/7 activation at 10 uM after 72 hrs by luminescence assay relative to control. The class given is functional. In short, it runs like this: as §1
For data set [14], the system named is TT. The data set can be described thus: Cytotoxicity against human TT cells assessed as reduction in cell viability at 5 uM after 72 hrs by ATPlite assay. The class given is functional, cell-based. In short, it runs like this:
as §2

Data set [15] relates to TT. As to the kind of experiment: Potentiation of staurosporine-induced cytotoxicity against human TT cells assessed as reduction in cell viability at 5 uM after 72 hrs by ATPlite assay relative to control. The class given is functional. The method in brief: as §6
Data set [16] is described as follows: Potentiation of staurosporine-induced cytotoxicity against human MCF12A cells assessed as reduction in cell viability at 5 to 10 uM after 72 hrs by ATPlite assay. The data set is classed as cell-based. Particulars: mcf-12a. In short, it runs like this:
as §6

A short description of data set [17]: Cytotoxicity against human MCF12A cells assessed as reduction in cell viability at 5 to 10 uM after 72 hrs by ATPlite assay. The data set is classed as cell-based. Particulars: mcf-12a. In short, it runs like this:
as §2

In data set [18] the test system is TT. The data set can be described thus: Potentiation of staurosporine-induced cytotoxicity against human TT cells assessed as reduction in cell viability at 10 uM after 72 hrs by ATPlite assay relative to control. The class given is functional. The method in brief: as §6

As for `CCC1=C(C)/C(=C/c2ccc(C(=O)NC(N)=O)cc2)CCC1(C)C`, the result in the data set on TT [1], in the data set with TT [2], with TT [3], in the data set on TT [4] and in the data set with TT [5] was inactive.

On to `CCC1=C(C)/C(=C/c2ccc(C(N)=O)cc2)CCC1(C)C`, for which the outcome in the data set on TT [1], in the data set with TT [2], with TT [3], in the data set with TT [4] and in the data set with TT [5] was inactive.

With `CCC1=C(C)/C(=C/c2ccc(C(=O)NC(=N)N)cc2)CCC1(C)C`, the Activity in the data set with TT [6] amounted to 70%; with TT [8], 40%; with TT [12], 400%; with TT [13], 300%. Further, the outcome in the data set with TT [7], in the data set on TT [3], with TT [4], in the data set with TT [10] and in the data set with TT [14] was inactive. In addition, the result in the data set on TT [9] and in the data set with TT [11] was Active.

With `CCC1C(C)C(Cc2ccc(C(=O)NC(=N)N)cc2)CCC1(C)C` (stereo not drawn), the Activity was 12% in the data set on TT [15]; “Non-toxic” in data set [16]; “Non-toxic” in data set [17]; 140% in the data set with TT [8]; 20% with TT [18]; 330% in the data set with TT [12]. Further, the outcome with TT [1], in the data set on TT [2], in the data set with TT [3] and in the data set on TT [4] was inactive. For the same compound, the result with TT [7] and with TT [11] was Active.

Take `CCC1=C(C)/C(=C/c2ccc(C(=O)O)cc2)CCC1(C)C`: the result with TT [1], in the data set with TT [2], with TT [3], in the data set with TT [4] and in the data set with TT [5] was inactive.
